We go through four molecules from article PMC3972320 (Kidney international, 2013).

Series [1] has as its system NRK cells. Put plainly: Oregon Green 488-labeled fluorescent cisplatin uptake by NRK cells. The class given is cell-based, rat.
Series [2] concerns patients. The note with it: among patients with AKI; cited from earlier work.
The test system of series [3] is NRK cells. Briefly: TUNEL staining of apoptotic NRK cells. The class given is cell-based, rat. The procedure, abridged: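 NRK rat renal epithelial cells on glass coverslips were serum-starved overnight after confluence. […] Cells were PFA-fixed and TUNEL-stained with DAPI counterstain, then imaged by confocal microscopy. TUNEL-positive/DAPI-positive cells were counted in 5 fields at 40X, across 4 independent experiments.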

Series [4] is described as follows: 14C-TEA kinetic study in vivo. Set-up: species or system mouse. The following applies: single injection 10 μl/g BW. Put shortly: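 Male WT, Kl/+ and Tg-Kl mice (129sv background, 12–14 weeks, 30–40 g) got a single i.v. dose of 14C-tetraethylammonium (10 μl/g BW; 0.1 mCi/ml, specific activity 3.5 mCi/mmol). Blood and urine were sampled at 0, 30, 60 and 90 […] post injection, with radioactivity by liquid scintillation counting. AUC0-60 is given as mean ± SD of 3 experiments per genotype.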

Series [5] concerns human OCT2. Format: cell-based.
Series [6] relates to OCT2 mRNA. Put plainly: OCT2 mRNA by qPCR in NRK cells transfected with human OCT2/V5. The class given is cell-based, rat. The following applies: DSAL, NRK cells transfected with human OCT2/V5 and Klotho plasmid. (In general: In qPCR the cycle at which signal appears reflects the starting amount.)
Series [7] relates to human OCT2. Briefly: Cell surface. Format: cell-based. The note with it: DSAL, OCT2/V5-transfected CHO cells.
In series [8] the target is T1, human OCT2 (Homo sapiens, UniProt O15244).
T1 sequence (O15244 1-555): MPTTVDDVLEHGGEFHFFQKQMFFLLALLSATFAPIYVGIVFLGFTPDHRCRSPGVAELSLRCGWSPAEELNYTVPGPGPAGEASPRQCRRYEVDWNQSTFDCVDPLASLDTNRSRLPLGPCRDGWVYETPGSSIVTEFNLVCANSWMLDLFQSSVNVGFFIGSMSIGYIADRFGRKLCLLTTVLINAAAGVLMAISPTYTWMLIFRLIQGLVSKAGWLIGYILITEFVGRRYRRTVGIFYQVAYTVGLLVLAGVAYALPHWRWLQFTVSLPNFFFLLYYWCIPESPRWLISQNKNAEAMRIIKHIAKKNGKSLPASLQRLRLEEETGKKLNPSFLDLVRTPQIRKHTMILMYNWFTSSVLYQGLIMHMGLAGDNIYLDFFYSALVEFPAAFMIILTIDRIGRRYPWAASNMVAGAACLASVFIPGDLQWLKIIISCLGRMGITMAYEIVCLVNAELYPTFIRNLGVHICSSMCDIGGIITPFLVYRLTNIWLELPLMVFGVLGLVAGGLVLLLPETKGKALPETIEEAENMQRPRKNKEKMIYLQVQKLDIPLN
Format: cell-based. The note with it: β-glucuronidase 100μg/ml, sialidase 0.1 IU/ml, cimetidine 0.1 mM, added 16 hours prior to assay.

Series [9] deals with organic cation transporter (OCT). Put plainly: 14C-TEA uptake by NRK cells. Format: cell-based, rat. The following applies: agent added after 14C-TEA.
The test system of series [10] is NRK cells. Briefly: LDH release from NRK cells on Transwell plates. The class given is cell-based, rat.

For the molecule `N.N.[Cl][Pt][Cl]` [cisplatin, cis-diammine-dichloroplatinum], the “side of entry of Oregon Green 488-labeled cisplatin into NRK cells” value in series [1] (Transwell, apical or basolateral addition) is reported as “entered NRK cells solely from the basolateral side”. In addition, the “patients with AKI still having elevated SCr 15 days after treatment” value in series [2] is given as 50%. Besides, the “apoptosis (TUNEL) on cisplatin addition to basolateral medium” value in series [3] is given as “triggers apoptosis”.

Regarding `CC[N+](CC)(CC)CC` [^14C-TEA, ^14C-tetraethylammonium], the entries for the “AUC0-60 of 14C-TEA, Blood 14C-TEA” value in series [4] (Kl/+ mice), in [4] (Tg-Kl mice) and in series [4] (WT mice) were 4.13±0.12 (3) nmol/μl, 2.22±0.12 (3) nmol/μl and 2.68±0.18 (3) nmol/μl, respectively. Besides, the figures for the “AUC0-60 of 14C-TEA, Urine excretion rate 14C-TEA” value in series [4] (Tg-Kl mice) and in series [4] (WT mice) were 1.36±0.08 (3) pmol/mim and 2.08±0.08 (3) pmol/mim, respectively.

As for `O=C(O)[C@@H](O)[C@H]1OC(=O)[C@H](O)[C@H]1O` [DSAL, D-Saccharic acid 1,4-lactone], in [5] (CHO cells transfected with OCT2/V5, β-glucuronidase 100μg/ml, DSAL 10 μM alone), the “OCT2 protein expression by immunocytochemistry” value is “had no effect”. In series [5] (DSAL 10 μM, CHO cells, immunocytochemistry and immunoblot), the “effect on the reduction of OCT2 protein by β-glucuronidase” value is “completely blocked”. In addition, the “effect on the reduction of rat oct2 mRNA induced by Klotho” value in series [6] was “did not abolish”. Further, the “effect on Klotho-induced reduction of cell surface OCT2 (2 hours and 2 days)” value in series [7] is given as “blocked”.

On to `CN/C(=N/CCSCc1nc[nH]c1C)NC#N` [cimetidine], for which the “OCT2 abundance in total cell membrane pool by immunoblot” value in [5] (CHO cells transfected with OCT2/V5, β-glucuronidase 100μg/ml, sialidase 0.1 IU/ml, cimetidine 0.1 mM) is reported as “did not alter”. Besides, the “14C-TEA uptake in OCT2-expressing CHO cells” value in series [8] is recorded as “reduced”. Further, in series [1] (NRK cells, confocal imaging), the “fluorescent cisplatin uptake, agent added to apical side” value is recorded as “not by either agent added to the apical side” and the “fluorescent cisplatin uptake, agent added to basolateral side” value was “blocked”. In addition, the “inhibition of 14C-TEA uptake when 14C-TEA added to basolateral medium 20 minutes prior to agent” value in series [9] is “inhibitory effect was absent”. Besides, in series [3] (Klotho or cimetidine basolateral), the “cisplatin-triggered apoptosis (TUNEL), basolateral co-incubation of agent” value is “rescued”. Further, the “LDH release induced by basolateral cisplatin, agent added into apical side” value in [10] (cisplatin 0.1 mM basolateral, Klotho 0.4 nM or cimetidine 0.1 mM apical) was “not cimetidine decreased LDH release”. Besides, the “LDH release induced by basolateral cisplatin, basolateral co-incubation of agent” value in [10] (cisplatin 0.1 mM, Klotho 0.4 nM or cimetidine 0.1 mM on basolateral side) was “significantly reduced LDH release”.
